Reference: ChEMBL document CHEMBL5042558, “Selective Macrocyclic Inhibitors of DYRK1A/B” (ACS Med Chem Lett, 2022)
Active and inactive are the calls of the source. The rule behind the calls is not given here.

Key:
[1] = molecular target: T1, Dual specificity tyrosine-phosphorylation-regulated kinase 1B (Homo sapiens, UniProt Q9Y463); assay: Inhibition of DYRK1B (unknown origin) measured after 6 hrs in presence of ATP by Z'-LYTE assay
CAL-27 [2] = assay: Induction of apoptosis in human CAL-27 cells assessed as increase in cleaved-PARP level at 1 uM after 24 hrs by Immunoblot analysis relative to control; type: functional
CAL-27 [3] = assay: Induction of apoptosis in human CAL-27 cells assessed as increase in cleaved-PARP level at 10 uM after 24 hrs by Immunoblot analysis relative to control; type: functional
CAL-27 [4] = assay: Induction of apoptosis in human CAL-27 cells assessed as PARP level at 1 uM after 24 hrs by Immunoblot analysis relative to control; type: functional
CAL-27 [5] = assay: Induction of apoptosis in human CAL-27 cells assessed as PARP level at 10 uM after 24 hrs by Immunoblot analysis relative to control; type: functional
CAL-27 [6] = assay: Induction of apoptosis in human CAL-27 cells assessed as BCL-xL level at 1 uM after 24 hrs by Immunoblot analysis relative to control; type: functional
CAL-27 [7] = assay: Induction of apoptosis in human CAL-27 cells assessed as BCL-xL level at 10 uM after 24 hrs by Immunoblot analysis relative to control; type: functional
FaDu = assay: Antiproliferative activity against human FaDu cells assessed as reduction in cell viability at 10 uM measured after 72 hrs by Celltiter-Glo luminescent assay; type: functional
HEK-293T = assay: Antiproliferative activity against human HEK293T cells assessed as reduction in cell viability at 10 uM measured after 72 hrs by Celltiter-Glo luminescent assay; type: toxicity, cell-based
CAL-27 [8] = assay: Induction of apoptosis in human CAL-27 cells assessed as decrease in AKT phosphorylation at S473 residue at 0.5 uM after 24 hrs by Immunoblot analysis relative to control; type: functional; parameters: scale not given: the % may be the effect or the level left
CAL-27 [9] = assay: Induction of apoptosis in human CAL-27 cells assessed as decrease in AKT phosphorylation at S473 residue at 1 uM after 24 hrs by Immunoblot analysis relative to control; type: functional; parameters: scale not given: the % may be the effect or the level left
CAL-27 [10] = assay: Induction of apoptosis in human CAL-27 cells assessed as decrease in AKT phosphorylation at S473 residue at 5 uM after 24 hrs by Immunoblot analysis relative to control; type: functional; parameters: scale not given: the % may be the effect or the level left
CAL-27 [11] = assay: Induction of apoptosis in human CAL-27 cells assessed as decrease in AKT phosphorylation at S473 residue at 10 uM after 24 hrs by Immunoblot analysis relative to control; type: functional; parameters: scale not given: the % may be the effect or the level left
CAL-27 [12] = assay: Induction of apoptosis in human CAL-27 cells assessed as decrease in FOXO3A phosphorylation at serine 253 residue at 0.5 uM after 24 hrs by Immunoblot analysis relative to control; type: functional; parameters: scale not given: the % may be the effect or the level left
CAL-27 [13] = assay: Induction of apoptosis in human CAL-27 cells assessed as decrease in FOXO3A phosphorylation at serine 253 residue at 1 uM after 24 hrs by Immunoblot analysis relative to control; type: functional; parameters: scale not given: the % may be the effect or the level left
CAL-27 [14] = assay: Induction of apoptosis in human CAL-27 cells assessed as decrease in FOXO3A phosphorylation at serine 253 residue at 5 uM after 24 hrs by Immunoblot analysis relative to control; type: functional; parameters: scale not given: the % may be the effect or the level left
CAL-27 [15] = assay: Induction of apoptosis in human CAL-27 cells assessed as decrease in FOXO3A phosphorylation at serine 253 residue at 10 uM after 24 hrs by Immunoblot analysis relative to control; type: functional; parameters: scale not given: the % may be the effect or the level left
[16] = molecular target: Cyclin-dependent kinase 8 (Homo sapiens) (UniProt P49336); assay: Inhibition of CDK8 (unknown origin) in human CAL-27 cells measured after 6 hrs by select screen kinase assay; type: cell-based
Procedure, shortened: (§1)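 Cellular kinase profiling by KiNativ in CAL27 head and neck squamous carcinoma cells. Cells were treated with compound at 1 μM for 6 h, then kinase engagement was profiled across the kinome by KiNativ.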

[17] = molecular target: Cyclin-dependent kinase 19 (Homo sapiens) (UniProt Q9BWU1); assay: Inhibition of […] (unknown origin) in human CAL-27 cells measured after 6 hrs by select screen kinase assay; type: cell-based; procedure, shortened: as §1
[18] = molecular target: T1, Dual specificity tyrosine-phosphorylation-regulated kinase 1B; assay: Inhibition of DYRK1B (unknown origin) at 1 uM by kinomescan method

T1 sequence (Q9Y463 whole entry): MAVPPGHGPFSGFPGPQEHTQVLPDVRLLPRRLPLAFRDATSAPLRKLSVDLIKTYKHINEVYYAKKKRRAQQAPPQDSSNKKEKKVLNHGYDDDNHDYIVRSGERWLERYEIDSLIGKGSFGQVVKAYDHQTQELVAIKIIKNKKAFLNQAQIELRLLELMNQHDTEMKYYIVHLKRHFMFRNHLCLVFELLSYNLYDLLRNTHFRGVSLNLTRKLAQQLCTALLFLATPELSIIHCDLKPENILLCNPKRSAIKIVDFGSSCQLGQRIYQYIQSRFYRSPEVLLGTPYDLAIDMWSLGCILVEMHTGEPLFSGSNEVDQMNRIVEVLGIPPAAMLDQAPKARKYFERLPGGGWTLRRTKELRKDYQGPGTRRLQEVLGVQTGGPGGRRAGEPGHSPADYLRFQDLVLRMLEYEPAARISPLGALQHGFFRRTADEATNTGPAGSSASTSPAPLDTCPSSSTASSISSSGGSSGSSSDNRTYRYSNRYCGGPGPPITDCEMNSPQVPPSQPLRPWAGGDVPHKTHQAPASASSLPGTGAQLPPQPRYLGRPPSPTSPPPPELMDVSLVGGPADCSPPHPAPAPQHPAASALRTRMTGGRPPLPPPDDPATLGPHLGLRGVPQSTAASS
Cyclin-dependent kinase 8 (Homo sapiens), sequence (P49336 whole entry): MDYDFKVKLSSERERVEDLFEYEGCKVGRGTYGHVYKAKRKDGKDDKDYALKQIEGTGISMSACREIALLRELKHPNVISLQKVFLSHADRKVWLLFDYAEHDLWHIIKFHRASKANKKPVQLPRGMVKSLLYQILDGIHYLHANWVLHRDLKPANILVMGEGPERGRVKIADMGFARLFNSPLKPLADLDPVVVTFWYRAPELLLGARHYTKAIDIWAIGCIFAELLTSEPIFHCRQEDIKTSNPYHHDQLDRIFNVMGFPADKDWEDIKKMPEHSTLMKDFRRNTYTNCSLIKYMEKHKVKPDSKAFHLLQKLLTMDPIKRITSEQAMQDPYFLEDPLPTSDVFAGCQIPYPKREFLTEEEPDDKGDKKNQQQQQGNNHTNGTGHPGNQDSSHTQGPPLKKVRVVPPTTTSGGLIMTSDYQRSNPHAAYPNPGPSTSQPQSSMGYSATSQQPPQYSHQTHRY
Cyclin-dependent kinase 19 (Homo sapiens), sequence (Q9BWU1 whole entry): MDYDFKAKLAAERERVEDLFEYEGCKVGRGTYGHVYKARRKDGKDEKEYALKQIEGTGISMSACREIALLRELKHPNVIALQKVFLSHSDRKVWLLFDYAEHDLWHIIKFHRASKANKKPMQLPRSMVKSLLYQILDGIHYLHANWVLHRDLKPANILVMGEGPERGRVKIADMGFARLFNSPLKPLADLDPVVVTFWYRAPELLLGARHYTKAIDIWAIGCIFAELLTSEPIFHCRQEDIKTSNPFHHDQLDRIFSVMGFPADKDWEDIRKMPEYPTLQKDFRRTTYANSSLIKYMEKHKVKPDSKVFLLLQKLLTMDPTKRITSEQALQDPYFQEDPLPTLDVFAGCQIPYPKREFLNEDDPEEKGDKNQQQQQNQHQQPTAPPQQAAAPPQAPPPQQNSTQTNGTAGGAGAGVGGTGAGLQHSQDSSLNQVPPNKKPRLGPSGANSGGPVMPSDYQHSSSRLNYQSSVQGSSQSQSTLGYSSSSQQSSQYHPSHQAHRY

| SMILES | IC50 [1] [nM] | Activity (CAL-27 [2]) [%] | Activity (CAL-27 [3]) [%] | Activity (CAL-27 [4]) [%] | Activity (CAL-27 [5]) [%] | Activity (CAL-27 [6]) [%] | Activity (CAL-27 [7]) [%] | other results |
| --- | --- | --- | --- | --- | --- | --- | --- | --- |
| CN1Cc2nn(C)c(C#N)c2-c2cnc3[nH]cc(c3n2)-c2cn(nc2C(F)(F)F)CCCC1=O | 18 |  |  |  |  |  |  |  |
| CN1Cc2nn(C)c(C#N)c2-c2cc3c(c[nH]c3nn2)-c2cn(nc2C(F)(F)F)CCCC1=O | 3050 |  |  |  |  |  |  |  |
| COc1c2c(nn1C)CN(C(C)C)C(=O)CCCn1cc(c(C(F)(F)F)n1)-c1c[nH]c3ncc-2cc13 |  | 140 | 538 | 110 | 112 | 130 | 84 |  |
| COc1ccc2c(c1)[nH]c1c(C)nccc12 [HARMINE] |  | 139 | 210 | 113 | 141 | 92 | 93 | Activity (FaDu): inactive; Activity (HEK-293T): Active; Activity (CAL-27 [8]): 64%; Activity (CAL-27 [9]): 93%; Activity (CAL-27 [10]): 133%; Activity (CAL-27 [11]): 143%; Activity (CAL-27 [12]): 82%; Activity (CAL-27 [13]): 107%; Activity (CAL-27 [14]): 110%; Activity (CAL-27 [15]): 90%; inhibition [16]: Active; inhibition [17]: Active |
| CN1Cc2nn(C)c(C#N)c2-c2cnc3[nH]nc(c3c2)-c2cn(nc2C(F)(F)F)CCCC1=O | 929 |  |  |  |  |  |  |  |
| CN1Cc2nn(C)cc2-c2cnc3[nH]cc(c3c2)-c2cnn(c2)CCCC1=O | 70 |  |  |  |  |  |  | IC50 [18]: 19 nM |
